Source: PubChem
S1P4 antag – S1P4 receptor antagonists, primary screen, cell-based; Sphingosine 1-phosphate receptor 4 (Homo sapiens), O95977; inhibition, % at 4.98 µM; 0.26% of 220,000 active; S1P4-expressing cells, antagonist mode, reporter read-out; in the data active = inhibition above about 29%;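 also: 0% = wells stimulated with agonist and 100% = vehicle wells without agonist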
NPY-Y1 PAM-ag – NPY-Y1 receptor potentiators or agonists, primary screen, cell-based | 0.37% of 220,000 active | activation, % at 3.6 µM | AID 1304, 2008 | Neuropeptide Y receptor type 1 (Homo sapiens), P25929 | NPY-Y1 expressing cells, potentiator/agonist activation; in the data active = activation above about 33%, passing the limit was not always enough;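 also: cells stimulated with NPY at EC10 then isoproterenol at EC100; 0% = low agonist plus stimulus and 100% = saturating agonist plus stimulus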
Target sequence (P25929 whole entry, looked up): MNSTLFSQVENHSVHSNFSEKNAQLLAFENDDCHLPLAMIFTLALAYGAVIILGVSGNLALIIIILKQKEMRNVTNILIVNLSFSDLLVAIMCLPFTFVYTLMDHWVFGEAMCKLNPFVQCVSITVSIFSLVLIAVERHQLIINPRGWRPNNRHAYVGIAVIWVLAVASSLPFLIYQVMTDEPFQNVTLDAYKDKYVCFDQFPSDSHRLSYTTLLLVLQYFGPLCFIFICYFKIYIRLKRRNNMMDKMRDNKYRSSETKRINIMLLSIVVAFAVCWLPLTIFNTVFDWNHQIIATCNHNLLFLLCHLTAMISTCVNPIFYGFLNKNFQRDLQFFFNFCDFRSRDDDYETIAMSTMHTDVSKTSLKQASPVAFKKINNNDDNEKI
NPY-Y2 PAM-ag – NPY-Y2 potentiators or agonists, primary screen, cell-based; Neuropeptide Y receptor type 2 (Homo sapiens), P49146; cells expressing NPY-Y2, potentiator/agonist read-out; activation, % at 3.6 µM; 0.45% of 220,000 active; AID 1359, 2008; in the data active = activation above about 27%;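 also: cells stimulated with NPY near EC25 plus isoproterenol at EC100; 0% = vehicle plus submaximal agonist and 100% = vehicle plus saturating agonist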
NPY Y1 blocker – NPY-Y1 receptor antagonists, primary screen, cell-based; HEK293-CNG Y1 cells, membrane potential fluorescence; NPY at EC95, then isoproterenol; inhibition, % at 3.6 µM; 1% of 200,000 active; AID 1040, 2008;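 active = inhibition above the campaign mean inhibition of all tested compounds plus 3 SD, cut at about 20% in these data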;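 also: 0% = DMSO wells given NPY plus isoproterenol and 100% = isoproterenol alone without NPY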
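Test system – HEK293 Y1/CNG channel cell line · Also added – NPY agonist 25 nM, then isoproterenol 1 µM plus Ro 20-1724 25 µM · Compound dosing – one concentration, 3.6 µM, in 0.4% DMSO · Schedule – compound incubation 1 h at room temperature, readout 45 min post-stimulation · Technique – fluorescence, membrane potential probe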
NPY Y2 blocker – NPY-Y2 receptor antagonists, primary screen, cell-based; AID 793, 2007; inhibition, % at 2.7 µM; NPY-Y2 expressing cells, antagonist mode; 0.99% of 140,000 active; Neuropeptide Y receptor type 2 (Homo sapiens), P49146; in the data active = inhibition above about 17%;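 also: 0% = vehicle with agonist challenge and 100% = reference antagonist with challenge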
S1P4 agonist – S1P4 receptor agonists, primary screen, cell-based; Sphingosine 1-phosphate receptor 4 (Homo sapiens), O95977; S1P4-expressing cell line, agonist reporter assay; activation, % at 4.98 µM; 0.35% of 220,000 active; AID 1509, 2009; in the data active = activation above about 11%;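 also: 0% = DMSO vehicle and 100% = reference agonist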
The depositor's hits bear a star; x = not tested or not shown; ! = not active in a repeat. Hits are enriched below; roughly 2.4% of the tested compounds scored in any of these assays.

SMILES | S1P4 antag | NPY-Y1 PAM-ag | NPY-Y2 PAM-ag | NPY Y1 blocker | NPY Y2 blocker | S1P4 agonist
CCC(CC)NC(=O)c1oc2ccccc2c1COc1ccccc1 | -1.9 | -6.9 | 0.6 | 32.2* | 25.7* | 0.3
N=c1c2c(-c3ccccc3)c(-c3ccccc3)n(Cc3ccco3)c2ncn1CCN1CCOCC1 | -0.9 | -10.9 | 15.8 | 41.9* | 43.3* | -0.1
O=C(C(Sc1ccccc1)c1ccccc1)N1CCN(c2ccccc2F)CC1 (configuration not stated) | 2.4 | -10.2 | -10.4 | 35.7* | 20.0* | 1.3
Cc1nn(C)c(C)c1S(=O)(=O)N1CCCC(C(=O)N2CCN(c3ccc(Cl)cc3)CC2)C1 (configuration not stated) | -9.7 | -3.0 | 2.3 | -1.9 | -2.0 | 0.9
O=C(c1ccc(F)cc1)N(NC(=O)C(O)(c1ccccc1)c1ccccc1)c1ccccc1 | -3.5 | -55.7 | -2.8 | 48.8* | 29.6* | 0.2
O=C(Nc1nc(-c2cccs2)cs1)c1cccc(S(=O)(=O)N2CCCCCC2)c1 | -1.9 | -9.6 | 9.1 | 4.3 | 0.1 | 1.3
CC(C)(C)CC(=O)Nc1nnc(SCC(=O)Nc2ccccc2F)s1 | 6.4 | -0.8 | -15.8 | 21.0* | x | 0.1
COc1cccc(-n2c(SCC(N)=O)nnc2-c2ccncc2)c1 | -2.8 | 4.1 | 8.7 | -1.2 | -0.4 | -0.2
CCN1CCN(C(=O)c2ccc(N3CC4CC(C3)c3cccc(=O)n3C4)c([N+](=O)[O-])c2)CC1 (configuration not stated) | 19.4 | 5.3 | 7.2 | -0.9 | x | 0.1
Cc1ccc(-n2c(C)cc(/C=N/NC(=O)Cn3c4ccccc4c(=O)c4ccccc43)c2C)cc1 | -9.8 | 60.9* | 55.5* | -5.3 | 0.9 | 5.8
CCOc1ccc(C2=CS/C(=C(\C#N)c3nnc4n3CCCCC4)N2CC)cc1 | -5.3 | -9.1 | -2.6 | -4.8 | -0.3 | 15.1*
COc1ccc(-c2nc(C#N)c(NCc3ccc(C)cc3)o2)cc1OC | -5.9 | -39.2 | -7.4 | 13.9 | 26.8* | -2.2
CC1(C)CCCN(C(=O)c2ccc3c(c2NCCO)C(=O)c2ccccc2C3=O)C1 | -9.9 | 50.5* | 53.8* | -21.8 | -9.2 | 0.9
COc1ccc(OCC(O)Cn2c(=N)n(Cc3ccccc3)c3ccccc32)cc1 (configuration not stated) | 18.5 | 5.1 | 30.4 | 32.8* | 31.7* | -2.7
O=C(O)c1cccnc1SC1CC(=O)N(c2ccc(OC(F)F)cc2)C1=O (configuration not stated) | 9.5 | -17.1 | 3.6 | x | x | -1.1
O=C(CCCOc1ccccc1)Nc1ccc(Br)cc1 | -55.6 | -20.6 | -33.0 | 22.2* | 5.0 | 0.3
CN(C)S(=O)(=O)Oc1cccc(C(=O)Nc2ccccc2Cl)c1 | 3.7 | -6.9 | 5.9 | -2.3 | 1.8 | -5.5
COC(=O)N(NC(=O)C(O)(CCC(C)C)CCC(C)C)c1ccccc1 | 0.4 | -40.3 | -15.4 | 51.8* | 26.2* | 0.9
Cc1ccc2nc(-c3ccncc3)cc(-c3ccccc3)c2c1 | -13.0 | -35.2 | -13.9 | 4.0 | 4.5 | -2.0
COCC1CCCN(Cc2cn(-c3ccccc3)nc2-c2ccc3c(c2)OCO3)C1 (configuration not stated) | -7.4 | 65.3* | 96.4* | 6.4 | x | 1.9
Brc1ccc(N/N=C(/N=Nc2nn[nH]n2)c2ccccc2)cc1 | 6.0 | 64.0* | 53.4* | -16.9 | x | -1.1
CCOCCCNC(=O)c1ccc(N2CCCC2)c(NS(=O)(=O)c2ccc(C)cc2)c1 | 10.8 | 57.8* | 32.8* | -9.3 | x | -2.2
COc1ccccc1N1CCN(CC(O)COc2cccc3ccccc23)CC1 (configuration not stated) | -28.3 | 87.6* | 65.7*! | -7.4 | 6.4 | -0.4
Cc1nn(-c2ccccc2)c(N)c1N=Nc1cccnc1 | -14.7 | -3.9 | -1.5 | -1.5 | x | -0.2
O=C(Nc1ccccc1)N1CCc2c([nH]c3ccccc23)C1C(F)(F)F (configuration not stated) | 17.9 | 14.3 | 12.1 | x | x | 0.9
SMILES | S1P4 antag | NPY-Y1 PAM-ag | NPY-Y2 PAM-ag | NPY Y1 blocker | NPY Y2 blocker | S1P4 agonist
Cc1ccc(NC(=O)Cc2cc(C(=O)O)c3ccccc3n2)c(C)c1 | -2.4 | 77.7* | 79.7* | -15.8 | x | -1.9
O=C(O)CC1S/C(=N/N=C/c2ccc(-c3ccc(Cl)cc3[N+](=O)[O-])o2)NC1=O (configuration not stated) | 6.7 | -11.2 | -2.0 | 8.8 | 6.5 | -2.4
CCCCN(C(=O)CSc1nnc2ccccn12)c1c(N)n(Cc2ccccc2)c(=O)[nH]c1=O | -7.5 | 8.6 | 13.0 | -2.7 | -0.6 | 0.0
CN(CC(=O)Nc1ccc(Cl)c(Cl)c1)C(=O)C12CC3CC(CC(C3)C1)C2 | -23.4 | -10.5 | -4.2 | -5.2 | 5.7 | 0.9
Cc1ccc2nc(-c3ccccn3)c(Nc3ccccc3C)n2c1 | -4.3 | 45.8* | 36.3* | 6.9 | x | 0.5
CCOC(=O)c1cnc2ccc(OCC)cc2c1N(C)Cc1ccccc1 | 8.3 | -50.6 | -18.3 | 31.2* | 34.8* | -1.7
O=C(CCCSc1nc2ccccc2[nH]1)NCc1ccccc1 | -19.3 | -7.4 | 0.3 | 1.2 | 4.1 | 1.2
COc1ccc(CCNC(=O)Cn2c(=O)n(-c3ccc(F)cc3F)c(=O)c3sccc32)cc1OC | -23.9 | 21.9 | 14.7 | -5.1 | x | 2.2
COc1cc(/C=C(\NC(=O)c2ccccc2)C(=O)N2CC3CC(C2)c2cccc(=O)n2C3)cc(OC)c1OC (configuration not stated) | 1.3 | 3.9 | 6.4 | x | x | 0.0
CCC(C)c1ccc(O)c(NC(=O)c2cncc(Br)c2)c1 (configuration not stated) | -0.4 | -5.0 | -0.6 | -1.6 | 3.1 | 1.8
O=C1C(NS(=O)(=O)c2ccccc2)=C(N2CCN(c3ccc(F)cc3)CC2)C(=O)c2ccccc21 | -0.8 | 88.6* | 86.8* | x | x | 1.7
O=C(Nc1cc(Cl)cc(Cl)c1)C(c1ccccc1)N1CCCCC1 (configuration not stated) | -18.3 | -32.0 | -3.5 | 29.5* | 19.8* | -0.8
FC(F)(F)COc1cc(-c2nnc(SCc3ccccc3)n2Cc2ccco2)cc(OCC(F)(F)F)n1 | 11.9 | -23.2 | -28.2 | x | x | -0.1
CC(=O)c1c(C)nc2ccc(Br)cc2c1C(=O)O | -12.0 | -10.0 | -17.8 | 8.1 | 4.5 | -1.4
CC(=O)c1c(C)nc2ccc(Br)cc2c1-c1ccccc1 | 8.4 | -12.7 | -11.2 | 21.7* | x | -0.2
c1ccc2c(N3CCCCC3)nc(N3CCCC3)nc2c1 | 13.2 | -52.8 | -28.9 | 55.9* | 32.3* | -6.5
COc1ccc(N2C(=O)c3ccccc3NC2c2ccc(OC)c(COc3ccccn3)c2)cc1 (configuration not stated) | -1.5 | -20.8 | 0.8 | 8.3 | 4.1 | 1.0
Cc1ccccc1Nc1c(-c2cccnc2)nc2ccc(Br)cn12 | -1.2 | 79.0* | 74.4* | -12.2 | x | 0.3
Cc1cc(C)c2c(CC(=O)O)coc2c1 | 2.7 | -45.3 | -46.3 | 23.8* | 12.4 | 1.0
CC(C)C(=O)NS(=O)(=O)c1ccc(NS(C)(=O)=O)cc1 | 5.3 | 8.5 | -5.1 | x | x | 1.6
